# In ChEMBL document CHEMBL3399919, “Synthesis, optical properties and preliminary in vitro photodynamic effect of pyridyl and quinoxalyl substituted chlorins” (Bioorg Med Chem, 2015):
# Activity calls are given as the source filed them. No cut-off for these calls is given here.
# What was measured:
# [1] = Singlet oxygen generation assessed as comparative absorbance decay of 1,3-diphenylisobenzofuran at 1 uM at 418 nm after photoirradiation at 2.0 J/cm2 for 15 mins by spectrometry
# Outline: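 Photosensitizer at 1 μM with DPBF (50 μM in DMSO), irradiated; visible spectra recorded and normalized DPBF absorbance at 418 nm compared against DPBF-only control, methylene blue as reference; mean of three experiments.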
# [2] = system: HeLa; test: Photosensitizing activity against human HeLa cells assessed as reduction in cell viability pre-incubated for 24 hrs followed by 15 mins exposure to 670 to 710 nm light at dose of 2.0 J/cm2 and measured 12 hrs after radiation by WST-8 assay; assay type: functional, cell-based; settings: for IC50: light or radiation study
# Outline: (§1)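 HeLa (ATCC) grown in EMEM + 10% FBS, 37 °C, 5% CO2, humidified; seeded per well in 96-well plates, 24 h, then medium replaced with fresh medium containing photosensitizer (0–10 μM). Irradiated with 670–710 nm light, 2 J/cm2 over 15 min, or kept dark; then 12 h at 37 °C in dark. WST-8 (CCK-8) added, 2 h; formazan read. DMSO vehicle control, medium+reagent blank; ≥3 repeats, mean.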
# [3] = system: HeLa; test: Dark toxicity against human HeLa cells assessed as cell viability up to 10 uM incubated for 12 hrs under dark conditions by WST-8 assay; assay type: cell-based; outline: as §1
# [4] = system: HeLa; test: Photosensitizing activity against human HeLa cells assessed as cell viability at 0.05 uM pre-incubated for 24 hrs followed by 15 mins exposure to 670 to 710 nm light at dose of 2.0 J/cm2 and measured 12 hrs after radiation by WST-8 assay; assay type: functional; settings: light or radiation study, read-out: Activity; outline: as §1
# [5] = system: HeLa; test: Photosensitizing activity against human HeLa cells assessed as cell viability at 0.1 uM pre-incubated for 24 hrs followed by 15 mins exposure to 670 to 710 nm light at dose of 2.0 J/cm2 and measured 12 hrs after radiation by WST-8 assay; assay type: functional; settings: light or radiation study, read-out: Activity; outline: as §1
Compound,Activity [1],Activity [2],IC50 [2],Activity [3],viability at 0.05 µM [4],viability at 0.1 µM [5]
C=Cc1c(C)c2cc3nc(c4c5[nH]c(cc6nc(cc1[nH]2)C(C)=C6CC)c(C)c5C(=O)N(Cc1ccncc1)C4=O)[C@@H](CCC(=O)OC)[C@@H]3C,Active,Dose-dependent effect,189 nM,Non-toxic,–,–
CCC1=C(C)c2cc3[nH]c(cc4nc(c5c6[nH]c(cc1n2)c(C)c6C(=O)N(OC)C5=O)[C@@H](CCC(=O)OC)[C@@H]4C)c(C)c3/C=C/c1ccncc1,Active,Dose-dependent effect,3120 nM,Non-toxic,–,–
CCC1=C(C)c2cc3[nH]c(cc4nc(c5c6[nH]c(cc1n2)c(C)c6C(=O)C5)[C@@H](CCC(=O)OC)[C@@H]4C)c(C)c3/C=C/c1ccncc1,Active,Dose-dependent effect,581 nM,Non-toxic,–,–
CCC1=C(C)c2cc3[nH]c(cc4nc(c(CC(=O)OC)c5[nH]c(cc1n2)c(C)c5C(=O)OC)[C@@H](CCC(=O)OC)[C@@H]4C)c(C)c3/C=C/c1ccc2ccccc2n1,Active,Dose-dependent effect,170 nM,Non-toxic,–,–
C=Cc1c(C)c2cc3nc(c4c5[nH]c(cc6nc(cc1[nH]2)C(C)=C6CC)c(/C=C/c1ccncc1)c5C(=O)C4)[C@@H](CCC(=O)OC)[C@@H]3C,Active,Dose-dependent effect,33 nM,Non-toxic,22.2%,1.4%
CCC1=C(C)c2cc3[nH]c(cc4nc(c5c6[nH]c(cc1n2)c(C)c6C(=O)C5)[C@@H](CCC(=O)OC)[C@@H]4C)c(C)c3/C=C/c1ccc2ccccc2n1,Active,Dose-dependent effect,631 nM,Non-toxic,–,–
C=Cc1c(C)c2cc3nc(c(CC(=O)OC)c4[nH]c(cc5nc(cc1[nH]2)C(C)=C5CC)c(C)c4C(=O)NCc1ccncc1)[C@@H](CCC(=O)OC)[C@@H]3C,–,Dose-dependent effect,71 nM,Non-toxic,65.5%,28.1%
CCC1=C(C)c2cc3[nH]c(cc4nc(c5c6[nH]c(cc1n2)c(C)c6C(=O)N(OC)C5=O)[C@@H](CCC(=O)OC)[C@@H]4C)c(C)c3/C=C/c1ccc2ccccc2n1,Active,Dose-dependent effect,992 nM,Non-toxic,–,–
CN(C)c1ccc2nc3ccc(=[N+](C)C)cc-3sc2c1,Active,–,–,–,–,–
CCC1=C(C)c2cc3[nH]c(cc4nc(c(CC(=O)OC)c5[nH]c(cc1n2)c(C)c5C(=O)OC)[C@@H](CCC(=O)OC)[C@@H]4C)c(C)c3/C=C/c1ccncc1,Active,Dose-dependent effect,141 nM,Non-toxic,–,–
